From ChEMBL document CHEMBL2062496, “Identification of a sirtuin 3 inhibitor that displays selectivity over sirtuin 1 and 2” (Eur J Med Chem, 2012)
Active and inactive are the calls of the source. The rule behind the calls is not given here.

Experiments:
[1] = target: T1, NAD-dependent protein deacetylase sirtuin-1 (Homo sapiens) (UniProt Q96EB6); assay: Inhibition of human SIRT1 assessed as enzyme activity using Fluor-de-Lys as substrate at 100 uM by fluorometry
T1 sequence (whole entry): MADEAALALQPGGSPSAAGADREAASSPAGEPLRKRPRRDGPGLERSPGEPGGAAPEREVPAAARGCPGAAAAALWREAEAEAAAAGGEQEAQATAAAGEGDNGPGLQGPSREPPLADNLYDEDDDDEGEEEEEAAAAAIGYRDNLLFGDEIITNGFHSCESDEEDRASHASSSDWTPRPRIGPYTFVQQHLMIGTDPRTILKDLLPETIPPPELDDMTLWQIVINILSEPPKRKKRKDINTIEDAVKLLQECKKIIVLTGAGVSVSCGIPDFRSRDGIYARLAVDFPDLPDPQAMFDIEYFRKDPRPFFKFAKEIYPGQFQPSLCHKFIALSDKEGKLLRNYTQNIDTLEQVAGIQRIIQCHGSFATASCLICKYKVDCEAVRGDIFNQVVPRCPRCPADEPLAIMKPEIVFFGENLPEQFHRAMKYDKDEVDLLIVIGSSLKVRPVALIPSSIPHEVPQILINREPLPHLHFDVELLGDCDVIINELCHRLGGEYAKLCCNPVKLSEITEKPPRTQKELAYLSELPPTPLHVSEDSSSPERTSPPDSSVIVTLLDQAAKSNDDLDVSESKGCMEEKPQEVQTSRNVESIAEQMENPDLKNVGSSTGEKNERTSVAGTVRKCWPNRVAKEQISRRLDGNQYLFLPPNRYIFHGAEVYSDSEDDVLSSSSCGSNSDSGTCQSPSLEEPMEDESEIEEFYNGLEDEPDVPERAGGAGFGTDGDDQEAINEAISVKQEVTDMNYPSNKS
In short: (§1)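 Commercial Fluor-de-Lys kit, substrate human p53 379–382 peptide (Arg-His-Lys-Lys(Ac)). Human Sirt1 or Sirt2 was incubated with substrate, NAD+ and compound at 1 mM, also tested at 100 µM. Fluorescence scales with Lys382 deacetylation. Activity is expressed relative to control, mean ± S.E.M. of 3–4 replicates.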

[2] = target: T2, NAD-dependent protein deacetylase sirtuin-2 (Homo sapiens) (UniProt Q8IXJ6); assay: Inhibition of human SIRT2 assessed as enzyme activity using Fluor-de-Lys as substrate at 1 mM by fluorometry; parameters: scale not given: the % may be the effect or the level left; in short: as §1
T2 sequence (whole entry): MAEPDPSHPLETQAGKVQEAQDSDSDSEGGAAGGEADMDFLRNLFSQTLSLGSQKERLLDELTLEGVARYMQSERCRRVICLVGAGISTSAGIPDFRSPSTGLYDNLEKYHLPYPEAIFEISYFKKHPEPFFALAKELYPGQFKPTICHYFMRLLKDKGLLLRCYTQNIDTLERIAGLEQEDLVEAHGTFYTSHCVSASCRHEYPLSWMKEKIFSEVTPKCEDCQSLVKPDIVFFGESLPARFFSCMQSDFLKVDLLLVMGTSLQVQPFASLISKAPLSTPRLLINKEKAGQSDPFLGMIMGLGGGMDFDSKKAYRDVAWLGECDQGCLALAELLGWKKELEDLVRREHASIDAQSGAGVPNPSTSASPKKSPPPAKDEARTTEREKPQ

[3] = target: T1, NAD-dependent protein deacetylase sirtuin-1 (Homo sapiens); assay: Inhibition of human SIRT1 assessed as enzyme activity using Fluor-de-Lys as substrate at 1 mM by fluorometry; parameters: scale not given: the % may be the effect or the level left; in short: as §1
[4] = target: T2, NAD-dependent protein deacetylase sirtuin-2 (Homo sapiens); assay: Inhibition of human SIRT2 assessed as enzyme activity using Fluor-de-Lys as substrate at 100 uM by fluorometry; in short: as §1
[5] = Cytotoxicity against human SK-MEL-28 cells assessed as cell survival at 100 uM after 48 hrs; assay type: cell-based; conditions: read-out: Survival
In short: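 SK-MEL-28 cells grown in DMEM with 10% foetal bovine serum, 2 mM L-glutamine, penicillin and streptomycin. Cells plated and grown 48 h with or without compound at 100 µM. On the test day, cells washed in Locke's solution (134 mM NaCl, 5 mM KCl, 4 mM NaHCO3, 10 mM HEPES pH 7.6, CaCl2, 1 mM MgCl2, 5 mM sucrose), then incubated 90 min at 37 °C. Survival expressed as percent of control.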

SK-MEL-28 [6] = assay: Reduction in ATP level in human SK-MEL-28 cells at 100 uM maintained in Locke's solution after 24 hrs by luciferase-based assay in absence of GF and glucose; assay type: functional, cell-based
In short: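 SK-MEL-28 cells were grown 24 h in Locke's saline lacking glucose and serum, with or without 100 µM compound; antimycin was the positive control. Cellular ATP was released with a somatic-cell releasing reagent, then luciferase/luciferin assay mix was added and bioluminescence read. Mean ± S.E.M. of 10–14 replicates from 3 separate experiments.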

SK-MEL-28 [7] = assay: Effect on ATP level in human SK-MEL-28 cells maintained in medium containing GF and glucose at 100 uM after 24 hrs by luciferase-based assay; assay type: functional, cell-based
In short: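 SK-MEL-28 cells in DMEM with 10% FBS, grown 24 h in 96-well plates in regular medium (growth factors, glucose), with or without compound at 100 µM. Antimycin served as positive control. Cellular ATP was released with a somatic cell releasing reagent and read by luciferase/luciferin bioluminescence. Mean ± S.E.M. of 10–14 replicates from 3 separate experiments.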

inhibition [1] | Activity [2] [%] | Activity [3] [%] | inhibition [4] | SMILES | viability at 48 h, 100 µM [5] [%] | Activity (SK-MEL-28 [6]) | Activity (SK-MEL-28 [7])
inactive | 100 | 97 | inactive | c1cncc(-n2ccnn2)c1 | – | – | –
inactive | 115 | 108 | inactive | NS(=O)(=O)c1cccnc1 | – | – | –
inactive | 107 | 101 | inactive | Cc1ncccc1C(N)=O | – | – | –
inactive | 145 | 117 | inactive | O=C1NCc2ccncc21 | – | – | –
inactive | 111 | 88 | inactive | O=C1NCc2ncccc21 | – | – | –
– | – | – | – | c1cncc(-c2c[nH]nn2)c1 | 69 | – | –
inactive | 115 | 86 | inactive | O=C1NCCc2ncccc21 | – | – | –
– | 71 | – | – | NC(=O)c1cccnc1 | – | Active | inactive
inactive | 109 | 99 | inactive | NC(=O)/C=C/c1cccnc1 | – | – | –
inactive | 110 | 105 | inactive | Cc1ccncc1C(N)=O | – | – | –
– | 20 | 18 | – | Cc1ccc(C(=O)Nc2ccc(S(=O)(=O)O)c3cc(S(=O)(=O)O)cc(S(=O)(=O)O)c23)cc1NC(=O)c1cccc(NC(=O)Nc2cccc(C(=O)Nc3cc(C(=O)Nc4ccc(S(=O)(=O)O)c5cc(S(=O)(=O)O)cc(S(=O)(=O)O)c45)ccc3C)c2)c1 | – | – | –
inactive | 136 | 125 | inactive | O=C1NCCc2ccncc21 | – | – | –
